High-throughput results as filed in PubChem.
STAT1 act: STAT1 signaling activators, primary screen, cell-based, HTS, luciferase reporter | 200,000 tested, 2.6% active | activation (% of control), % at 5.5 µM | NIH 3T3 STAT1-luciferase reporter, IFN-gamma, luminescence; 100% = IFN-gamma alone, no compound | AID 932, 2007;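 active = activation above the screen-wide mean activation plus 3 SD, cut at about 130% in these data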
FLuc inh counter: firefly luciferase enzyme inhibitors, primary screen, artefact control for luciferase-based inhibitor screens, biochemical, luminescence, ATPLite; 10 min; Luciferin 4-monooxygenase (Photinus pyralis), P08659; 200,000 tested, 1.5% active; AID 1006, 2008; inhibition, % at 10 µM;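 active = inhibition above about 50% when tested at 10 µM, limit read from the data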
Target sequence (P08659 whole entry, looked up): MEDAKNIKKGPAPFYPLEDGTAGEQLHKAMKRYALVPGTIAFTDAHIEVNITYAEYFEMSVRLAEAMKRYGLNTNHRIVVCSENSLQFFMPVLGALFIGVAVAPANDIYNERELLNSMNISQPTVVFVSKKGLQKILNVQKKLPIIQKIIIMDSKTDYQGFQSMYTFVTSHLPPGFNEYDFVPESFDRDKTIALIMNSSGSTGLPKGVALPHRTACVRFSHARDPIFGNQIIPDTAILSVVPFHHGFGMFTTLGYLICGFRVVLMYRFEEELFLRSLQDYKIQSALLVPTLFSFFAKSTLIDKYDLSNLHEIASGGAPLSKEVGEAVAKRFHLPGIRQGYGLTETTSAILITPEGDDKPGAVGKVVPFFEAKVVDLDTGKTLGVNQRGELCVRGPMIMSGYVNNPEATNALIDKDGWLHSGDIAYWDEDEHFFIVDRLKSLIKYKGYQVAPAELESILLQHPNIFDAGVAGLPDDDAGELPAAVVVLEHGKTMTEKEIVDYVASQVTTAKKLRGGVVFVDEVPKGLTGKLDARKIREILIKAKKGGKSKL
NF-kB neuron act: activators of NF-kB expression in neurons, primary screen, cell-based, HTS. 190,000 tested, 1.6% active. human neuronal cells, NF-kB reporter expression; active compounds read high. fold change at 12.5 µM; in the data active = fold change above about 3.3
APP transl inh: inhibitors of APP translation via 5'UTR reporter, primary screen, APP 5'UTR luciferase, SH-SY5Y cells | SH-SY5Y APP 5'UTR-luciferase reporter, luminescence | inhibition, % at 2 µM | 190,000 tested, 0.82% active;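 active = inhibition above a set limit, derived from the sample mean plus 3 SD, cut at about 45% in these data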
APP 5'UTR act: activators of APP 5'UTR luciferase reporter, primary screen, SH-SY5Y cells; SH-SY5Y APP 5'UTR luciferase reporter, luminescence; zero percent = DMSO vehicle wells; 190,000 tested, 1% active; activation, % at 2 µM;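 active = activation above a set limit, based on mean plus 3 SD of controls, cut at about 140% in these data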
FLuc stim CS: FLuc activators, initial screening, artefact control for FLuc-dependent activation tests, biochemical, ATPlite luminescence; activation factor at 10 µM; 200,000 tested, under 10 active; ATPlite luciferase biochemical, 10 min; 0 = ATP-free wells, 1 = DMSO control;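 active = luciferase activation factor, scaled between plate controls, of at least 2 with compound at 10 µM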
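Material: Luciferase/luciferin reagent mix; Doses: test compounds dosed from 2 mM stocks in 100% DMSO; Schedule: 10 min incubation after luciferase reagent addition, room temperature; Measured by: luminescence from luciferase reaction; Read-out: luminescence gain marking luciferase activators.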
A number is an active result; . = inactive; / = not tested or not shown. The list is not random: actives were taken first. Their share in the collection is about 4.8%.

SMILES	STAT1 act	FLuc inh counter	NF-kB neuron act	APP transl inh	APP 5'UTR act	FLuc stim CS
Cc1c(-n2c(SC(C)C(=O)NC(N)=O)nc3ccccc3c2=O)c(=O)n(-c2ccccc2)n1C (configuration not stated)	.	.	.	.	.	.
CN(C)c1ccc(NC(=O)CCn2c(=S)oc3ccccc32)cc1	133.6	.	.	.	.	.
CCOC(=O)c1ccc(-c2ccc(CO)o2)cc1	128.7	.	.	.	.	.
O=S1(=O)NC(=NCCc2ccccn2)c2ccccc21	.	.	.	.	.	.
Clc1ccc2c(Cl)c(-c3nnc(-c4ccccc4)o3)sc2c1	.	/	/	.	.	/
Cc1ccc(Nc2nc3c(c(=O)[nH]2)CCCC3)cc1	.	.	.	.	.	.
CC(NC(=O)Cn1c(NCCO)nc2ccccc21)C1CC2CCC1C2 (configuration not stated)	134	.	.	.	.	.
CC(=O)Oc1ccc(OC(C)=O)c(SCCCCCCl)c1	.	.	.	83	.	.
O=C(Nc1ccc(N2CCOCC2)cc1)c1cc2ccccc2o1	171	.	.	.	.	.
O=c1cc(-c2c(F)c(F)c(F)c(F)c2F)oc2c(F)c(F)c(F)c(F)c12	.	.	.	97	.	.
CC1(C)N=C(N)N=C(N)N1c1ccccc1	.	.	3.8	.	.	.
Nc1nc2ccccc2n1C(=O)c1cccs1	.	69	4.7	.	.	.
COC(=O)c1cc(OC)c(OC)cc1NC(=O)C(C)c1ccc([N+](=O)[O-])cc1 (configuration not stated)	.	.	.	.	.	.
Cn1c(SCC(=O)NNC(=O)c2ccc(Cl)cc2)nnc1-c1cccnc1	.	.	.	.	.	.
COc1cc([N+](=O)[O-])cc2cc(C(=O)N3CCCC3)c(=O)oc12	.	.	.	.	.	.
O=C(CSc1nn(-c2ccc(Cl)cc2)c(=S)s1)NCC1CCCO1 (configuration not stated)	.	.	.	.	.	.
CCOc1ncccc1C(=O)OCc1ccc(C(=O)OC)cc1	130	.	.	.	.	.
c1ccc(-c2csc(Nc3cccnc3)n2)cc1	136	.	.	.	.	.
Cc1nc(Cl)sc1C(=O)Nc1ccc(Cl)cc1	.	.	.	.	.	.
Cc1ccc(C(=O)n2c(=S)nc3ccccn32)cc1	150	96	.	.	184	.
CC(C)(O)c1cc(=O)sc2nc3ccccc3n12	134	.	3.6	.	.	.
CCOc1ccc(N=Cc2c(C)[nH]n(-c3nc4ccccc4[nH]3)c2=O)cc1	.	70	.	.	.	.
CN(C)C(=O)CSc1cnc2ccccc2n1	.	.	.	.	.	.
CCC(=O)Oc1ccc(-c2cnc3ccccc3n2)cc1	141.8	63.6	6.83	.	175.4	.
CCc1cccc(Nc2cc(C)nc3ncnn23)c1	.	.	.	.	.	.
SMILES	STAT1 act	FLuc inh counter	NF-kB neuron act	APP transl inh	APP 5'UTR act	FLuc stim CS
O=C(/C=C/c1ccccc1Cl)c1ccc[nH]1	.	.	4.3	.	.	.
CC1CC(C)(C)CC2(C1)NC(=O)N(CC(=O)NC1CCCc3ccccc31)C2=O (configuration not stated)	.	.	.	.	.	.
Cc1cc2nc(-c3ccc(SCC(=O)Nc4nccs4)nc3)[nH]c2cc1C	.	.	.	.	156	.
CCOC(=O)c1oc2ccccc2c1NC(=O)CN1CCOCC1	.	.	.	.	.	.
Cc1ccc(C)c(NC(=O)c2cc3ccccn3n2)c1	134.5	.	.	.	.	.
COc1ccc2nc(Nc3nc4cc5c(cc4s3)OCO5)sc2c1	.	.	.	.	.	.
Cc1ccc(Nc2ncccc2C(=O)O)cc1C	.	.	.	.	.	.
COC(=O)c1cccc(NC(=O)c2ccc3c(c2)C(=O)N(CC2CCCO2)C3=O)c1 (configuration not stated)	.	.	.	.	.	.
CCn1ccc(C(=O)Nc2cccc(Cl)c2)n1	141	.	.	.	.	.
COc1ccc(-n2c3c(cc(C#N)c2=O)C(=O)CCC3)cc1	.	.	.	.	.	.
CCOC(=O)c1cccc(NC(=O)c2ccc(N(C)C)cc2)c1	.	60	.	.	.	.
O=C(Nc1ccc2c(c1)OCCO2)c1cnc2n(c1=O)CCS2	142	.	.	.	.	.
COc1cc(CN2CCNC(=O)C2CC(=O)N2CCCO2)cc(OC)c1 (configuration not stated)	.	.	.	.	.	.
O=C(c1cc(COc2ccc(F)cc2F)on1)N1CCSCC1	138	.	.	.	.	.
CCOc1ccc(Nc2cc(C)nc(N3CCOCC3)n2)cc1	.	.	.	.	.	.
CN(C)c1ccc2c(c1)OC(N)=C(C#N)C2c1cccc(F)c1 (configuration not stated)	.	.	4.95	95.1	.	.
O=C(Nc1ccc2c(c1)OCCO2)c1ccc2nccnc2c1	.	80	/	.	165	.
CC(C)c1nnc(SCC(=O)N2CCN(C(=O)c3ccco3)CC2)n1N	.	.	.	.	.	.
Cc1ccc(NC(=O)CN2CCCCCC2)cc1[N+](=O)[O-]	.	.	.	.	.	.
CCCCNC(=O)c1cc(-c2ccc(F)cc2)on1	135.6	.	11.5	.	.	.
CN(C)S(=O)(=O)Oc1cccc(C(=O)Nc2cccc(Cl)c2)c1	.	.	.	.	.	.
Cc1cc(/C=C(/C#N)c2nc3ccccc3[nH]2)c(C)n1-c1cccc([N+](=O)[O-])c1	.	.	.	.	.	.
Cc1ccc2c(c1)C(N1CCCC1=O)CC(c1ccco1)N2 (configuration not stated)	.	95	3.7	.	.	.
CC(=O)NC1(NC(C)=O)CCN(C)CC1	.	.	.	.	.	.
O=C(/C=C/Nc1ccccc1Oc1ccccc1)c1ccco1	.	.	.	.	.	.
SMILES	STAT1 act	FLuc inh counter	NF-kB neuron act	APP transl inh	APP 5'UTR act	FLuc stim CS
CCOC(=O)Cn1nnnc1CN(Cc1cccs1)Cc1cc2cc(C)ccc2[nH]c1=O	.	.	.	62	.	.
Cc1ccc2[nH]c(-c3cccc(F)c3)cc(=O)c2c1	.	.	3.8	93	.	.
O=C(Nc1ccc(Cl)cc1)OCc1cn(-c2ccccc2)nn1	.	.	.	.	.	.
Cc1ccc(-c2nc(-c3cccnc3)no2)cc1	.	66.4	6.27	.	.	.
Fc1ccc(-c2cc(C(F)(F)F)nc(-n3cc(Cl)cn3)n2)cc1	.	.	.	.	.	.
Cn1c(=Nc2ccc(N3CCOCC3)cc2)ccc2ccccc21	.	.	.	.	.	.
